Key:
SARS-CoV-2 = assay: Antiviral activity against SARS CoV-2 infected in African green monkey Vero cells assessed as inhibition of viral replication incubated for 48 to 72 hrs by plaque reduction assay; assay type: functional, organism-based; settings: Severe acute respiratory syndrome coronavirus 2, Vero
[1] = Inhibition of SARS CoV-2 3C like protease using FAM-SAVLQ/SG-QLX520 as substrate pretreated for 1 hr followed by substrate addition and measured after 1 hr by FRET assay; set-up: species or system Severe acute respiratory syndrome coronavirus 2
Method in brief: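 SARS-CoV-2 3CLpro was expressed from pET-28a(+). It was preincubated with serial compound dilutions at 37°C for 1 h in 20 mM HEPES pH 8, 200 mM NaCl, 0.4 mM EDTA, 60% glycerol and 6 mM DTT. IC50 came from a variable-slope fit, averaging at least two determinations.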

[2] = Inhibition of SARS CoV-2 3C like protease expressed in HEK293T cells transfected with pGlo-VRLQS incubated for 6 hrs by firefly/renilla luciferase reporter assay; assay type: cell-based; settings: Severe acute respiratory syndrome coronavirus 2, HEK-293T
Method in brief: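 HEK293T cells, one day old, were co-transfected with pR-SARS-CoV-2 3CLpro (3CLpro gene in a PRRSV replicon, between ORF1b and 2a) and pGlo-VRLQS (caged firefly luciferase with a VRLQS cleavage site, plus Renilla control). C145A-mutant and mock transfections served as negative controls. Next morning, serial compound dilutions were added for 6 h at 37 C. Read-out was the firefly/Renilla ratio, and EC50 came from a variable-slope fit.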

[3] = Inhibition of MERS CoV 3C like protease using FAM-SAVLQ/SG-QLX520 as substrate pretreated for 30 mins followed by substrate addition and measured after 1 hr by FRET assay; set-up: species or system Middle East respiratory syndrome-related coronavirus
HEK-293T = assay: Cytotoxicity against HEK293T cells assessed as reduction in cell viability measured after 72 hrs by CytoTox 96 nonradioactive cytotoxicity assay; assay type: cell-based; settings: human
Method in brief: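 HEK293T cells were exposed to compound at 1 to 100 μM for 72 h. Cytotoxicity was read with a CytoTox 96 nonradioactive kit, and CC50 was fitted with a variable-slope curve.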

| Compound | EC50 (SARS-CoV-2) [µM] | IC50 [1] [µM] | EC50 [2] [µM] | IC50 [3] [µM] | CC50 (HEK-293T) [µM] |
| --- | --- | --- | --- | --- | --- |
| CC(C)C[C@H](NC(=O)OCc1ccccc1)C(=O)N[C@@H](C[C@@H]1CCNC1=O)C(O)S(=O)(=O)O (some centres not stated) | 0.23 | – | – | – | – |
| CC(C)C[C@H](NC(=O)OCc1cccc(F)c1)C(=O)N[C@H](C=O)C[C@@H]1CCNC1=O | – | 0.35 | 5.28 | 0.07 | > 100 |
| [2H]C([2H])(OC(=O)N[C@@H](CC(C)C)C(=O)N[C@H](C=O)C[C@@H]1CCNC1=O)c1c(F)c(F)c(F)c(F)c1F | – | 0.47 | – | – | – |
| CCCC[C@H]1CC[C@H](OC(=O)N[C@@H](CC(C)C)C(=O)N[C@H](C=O)C[C@@H]2CCNC2=O)CC1 | – | 0.17 | 4.84 | 0.12 | 55 |
| CCCCC(OC(=O)N[C@@H](CC(C)C)C(=O)N[C@H](C=O)C[C@@H]1CCNC1=O)C1CCC(F)(F)CC1 (some centres not stated) | – | 0.19 | – | – | – |
| [2H]C([2H])(OC(=O)N[C@@H](CC(C)C)C(=O)N[C@@H](C[C@@H]1CCNC1=O)C(O)S(=O)(=O)[O-])c1c(F)c(F)c(F)c(F)c1F.[Na+] (some centres not stated) | – | 0.6 | – | – | – |
| CC(C)C[C@H](NC(=O)OC1CCC(C)(C)CC1)C(=O)N[C@H](C=O)C[C@@H]1CCNC1=O | – | 0.25 | 3.48 | 0.12 | > 100 |
| CC(C)C[C@H](NC(=O)OC[C@H]1CC[C@H](C(F)(F)F)CC1)C(=O)N[C@H](C=O)C[C@@H]1CCNC1=O | – | 0.25 | – | – | – |
| CC(C)C[C@H](NC(=O)OC(c1ccccc1)C1CCC(F)(F)CC1)C(=O)N[C@@H](C[C@@H]1CCNC1=O)C(O)S(=O)(=O)O (some centres not stated) | 0.7 | 0.17 | 1.45 | 0.05 | > 100 |
| CC(C)C[C@H](NC(=O)OCc1ccc(F)cc1)C(=O)N[C@H](C=O)C[C@@H]1CCNC1=O | – | 0.39 | – | – | – |
| CC(C)C[C@H](NC(=O)O[C@H]1CC[C@H](c2ccccc2)CC1)C(=O)N[C@@H](C[C@@H]1CCNC1=O)C(O)S(=O)(=O)O (some centres not stated) | – | 0.23 | – | – | – |
| CC(C)C[C@H](NC(=O)OC(C)(C)C1CCC(F)(F)CC1)C(=O)N[C@@H](C[C@@H]1CCNC1=O)C(O)S(=O)(=O)O (some centres not stated) | – | 1.25 | – | – | – |
| CC(C)C[C@H](NC(=O)OC(C)C1CCC(F)(F)CC1)C(=O)N[C@@H](C[C@@H]1CCNC1=O)C(O)S(=O)(=O)O (some centres not stated) | – | 0.26 | – | – | – |
| CC(C)C[C@H](NC(=O)OC1CCC(C)(C)CC1)C(=O)N[C@@H](C[C@@H]1CCNC1=O)C(O)S(=O)(=O)O (some centres not stated) | – | 0.24 | 1.67 | 0.12 | > 100 |
| CC(C)C[C@H](NC(=O)OCc1c(F)c(F)c(F)c(F)c1F)C(=O)N[C@H](C=O)C[C@@H]1CCNC1=O | – | – | 3.27 | 0.05 | > 100 |
| CCCC(OC(=O)N[C@@H](CC(C)C)C(=O)N[C@@H](C[C@@H]1CCNC1=O)C(O)S(=O)(=O)O)c1ccccc1 (some centres not stated) | – | 0.21 | 3.72 | 0.13 | > 100 |
| CCCC(OC(=O)N[C@@H](CC(C)C)C(=O)N[C@H](C=O)C[C@@H]1CCNC1=O)c1ccccc1 (some centres not stated) | – | 0.33 | 2.39 | 0.08 | > 100 |
| CC(C)C[C@H](NC(=O)OCc1ccccc1F)C(=O)N[C@@H](C[C@@H]1CCNC1=O)C(O)S(=O)(=O)O (some centres not stated) | – | 0.38 | – | – | – |
| CC(C)C[C@H](NC(=O)OC(Cc1ccccc1)C1CCC(F)(F)CC1)C(=O)N[C@@H](C[C@@H]1CCNC1=O)C(O)S(=O)(=O)O (some centres not stated) | – | 0.29 | 3.5 | 0.14 | > 100 |
| CC(C)C[C@H](NC(=O)O[C@H]1CC[C@H](C(C)C)CC1)C(=O)N[C@@H](C[C@@H]1CCNC1=O)C(O)S(=O)(=O)O (some centres not stated) | – | 0.24 | – | – | – |
| [2H]C([2H])(OC(=O)N[C@@H](CC(C)C)C(=O)N[C@@H](C[C@@H]1CCNC1=O)C(O)S(=O)(=O)[O-])[C@H]1CC[C@H](CCC)CC1.[Na+] (some centres not stated) | – | 0.33 | – | – | – |
| CC(C)C[C@H](NC(=O)OC(Cc1ccccc1)c1ccccc1)C(=O)N[C@H](C=O)C[C@@H]1CCNC1=O (some centres not stated) | – | 0.5 | – | – | – |
| [2H]C([2H])(OC(=O)N[C@@H](CC(C)C)C(=O)N[C@H](C=O)C[C@@H]1CCNC1=O)[C@H]1CC[C@H](CCC)CC1 | – | 0.33 | – | – | – |
| CC(C)C[C@H](NC(=O)OC[C@H]1CC[C@@H](C(F)(F)F)CC1)C(=O)N[C@@H](C[C@@H]1CCNC1=O)C(O)S(=O)(=O)O (some centres not stated) | – | 0.2 | – | – | – |

| Compound | EC50 (SARS-CoV-2) [µM] | IC50 [1] [µM] | EC50 [2] [µM] | IC50 [3] [µM] | CC50 (HEK-293T) [µM] |
| --- | --- | --- | --- | --- | --- |
| CC(C)C[C@H](NC(=O)OCc1ccc(F)cc1)C(=O)N[C@@H](C[C@@H]1CCNC1=O)C(O)S(=O)(=O)O (some centres not stated) | – | 0.4 | – | – | – |
| CC(C)C[C@H](NC(=O)OCC1CCC(F)(F)CC1)C(=O)N[C@H](C=O)C[C@@H]1CCNC1=O | – | – | – | 0.08 | – |
| CC(C)C[C@H](NC(=O)O[C@H]1CC[C@H](C(C)C)CC1)C(=O)N[C@H](C=O)C[C@@H]1CCNC1=O | – | 0.24 | – | – | – |
| CC(C)C[C@H](NC(=O)OCc1ccccc1F)C(=O)N[C@H](C=O)C[C@@H]1CCNC1=O | – | 0.34 | – | – | – |
| [2H]C([2H])(OC(=O)N[C@@H](CC(C)C)C(=O)N[C@@H](C[C@@H]1CCNC1=O)C(O)S(=O)(=O)[O-])C1CCC(F)(F)CC1.[Na+] (some centres not stated) | – | 0.21 | – | – | – |
| CC(C)C[C@H](NC(=O)O[C@H]1CC[C@H](c2ccccc2)CC1)C(=O)N[C@H](C=O)C[C@@H]1CCNC1=O | – | 0.22 | – | – | – |
| CC(C)C[C@H](NC(=O)OCC1CCC(F)(F)CC1)C(=O)N[C@@H](C[C@@H]1CCNC1=O)C(O)S(=O)(=O)O (some centres not stated) | – | – | – | 0.1 | – |
| CCC[C@H]1CC[C@H](COC(=O)N[C@@H](CC(C)C)C(=O)N[C@@H](C[C@@H]2CCNC2=O)C(O)S(=O)(=O)O)CC1 (some centres not stated) | – | 0.2 | 4.43 | 0.11 | 44 |
| CC(C)C[C@H](NC(=O)OC[C@H]1CC[C@H](C(F)(F)F)CC1)C(=O)N[C@@H](C[C@@H]1CCNC1=O)C(O)S(=O)(=O)O (some centres not stated) | – | 0.19 | – | – | – |
| CC(C)C[C@H](NC(=O)OC(c1ccccc1)C1CCC(F)(F)CC1)C(=O)N[C@H](C=O)C[C@@H]1CCNC1=O (some centres not stated) | – | 0.13 | 1.03 | 0.04 | > 100 |
| CCCCC(OC(=O)N[C@@H](CC(C)C)C(=O)N[C@@H](C[C@@H]1CCNC1=O)C(O)S(=O)(=O)O)C1CCC(F)(F)CC1 (some centres not stated) | – | 0.27 | – | – | – |
| CCC[C@H]1CC[C@H](OC(=O)N[C@@H](CC(C)C)C(=O)N[C@@H](C[C@@H]2CCNC2=O)C(O)S(=O)(=O)O)CC1 (some centres not stated) | – | 0.19 | – | – | – |
| [2H]C([2H])(OC(=O)N[C@@H](CC(C)C)C(=O)N[C@@H](C[C@@H]1CCNC1=O)C(O)S(=O)(=O)[O-])c1ccc(F)cc1.[Na+] (some centres not stated) | – | 0.32 | – | – | – |
| CC(C)C[C@H](NC(=O)OC[C@H]1CC[C@@H](C(F)(F)F)CC1)C(=O)N[C@H](C=O)C[C@@H]1CCNC1=O | – | 0.23 | – | – | – |
| CC(C)C[C@H](NC(=O)OC(C)(C)C1CCC(F)(F)CC1)C(=O)N[C@H](C=O)C[C@@H]1CCNC1=O | – | 1.2 | – | – | – |
| [2H]C([2H])(OC(=O)N[C@@H](CC(C)C)C(=O)N[C@H](C=O)C[C@@H]1CCNC1=O)c1ccc(F)cc1 | – | 0.39 | – | – | – |
| CC(C)C[C@H](NC(=O)OCc1cccc(F)c1)C(=O)N[C@@H](C[C@@H]1CCNC1=O)C(O)S(=O)(=O)O (some centres not stated) | – | 0.36 | 3.4 | 0.07 | > 100 |
| CC(C)C[C@H](NC(=O)OC(Cc1ccccc1)C1CCC(F)(F)CC1)C(=O)N[C@H](C=O)C[C@@H]1CCNC1=O (some centres not stated) | – | 0.31 | 2.95 | 0.1 | > 100 |
| CC(C)C[C@H](NC(=O)OC(Cc1ccccc1)c1ccccc1)C(=O)N[C@@H](C[C@@H]1CCNC1=O)C(O)S(=O)(=O)O (some centres not stated) | – | 0.31 | – | – | – |
| CC(C)C[C@H](NC(=O)OCc1c(F)c(F)c(F)c(F)c1F)C(=O)N[C@@H](C[C@@H]1CCNC1=O)C(O)S(=O)(=O)O (some centres not stated) | – | – | 4.84 | 0.08 | > 100 |
| CCCC[C@H]1CC[C@H](OC(=O)N[C@@H](CC(C)C)C(=O)N[C@@H](C[C@@H]2CCNC2=O)C(O)S(=O)(=O)O)CC1 (some centres not stated) | 0.85 | – | 4.23 | 0.15 | 58 |
| CC(C)C[C@H](NC(=O)OC(C)C1CCC(F)(F)CC1)C(=O)N[C@H](C=O)C[C@@H]1CCNC1=O (some centres not stated) | – | 0.26 | – | – | – |
| CCC[C@H]1CC[C@H](OC(=O)N[C@@H](CC(C)C)C(=O)N[C@H](C=O)C[C@@H]2CCNC2=O)CC1 | – | 0.25 | – | – | – |
